# Assay results: publication PMC6300982 (Chemosphere, 2015)
# Assays:
# Format in all cases: biochemical
# UGT1A3 [1] = target: T1, UGT1A3 (Homo sapiens, UniProt P35503); assay: glucuronidation of 4-MU by recombinant enzyme, HPLC-UV
# T1 sequence (P35503 29-534): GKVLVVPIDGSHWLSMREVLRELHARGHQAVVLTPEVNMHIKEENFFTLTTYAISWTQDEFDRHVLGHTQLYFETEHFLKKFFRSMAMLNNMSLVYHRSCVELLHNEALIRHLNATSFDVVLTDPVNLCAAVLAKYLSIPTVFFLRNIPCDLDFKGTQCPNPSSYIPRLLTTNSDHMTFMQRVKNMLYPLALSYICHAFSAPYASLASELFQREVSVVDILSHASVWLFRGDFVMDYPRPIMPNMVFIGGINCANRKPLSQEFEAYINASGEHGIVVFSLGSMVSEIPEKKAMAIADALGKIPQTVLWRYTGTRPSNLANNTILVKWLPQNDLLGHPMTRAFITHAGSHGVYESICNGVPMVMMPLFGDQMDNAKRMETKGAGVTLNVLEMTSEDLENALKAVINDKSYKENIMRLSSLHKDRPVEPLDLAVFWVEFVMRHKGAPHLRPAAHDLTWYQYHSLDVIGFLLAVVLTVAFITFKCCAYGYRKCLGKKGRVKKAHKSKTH
# UGT1A9 = target: T2, UGT1A9 (Homo sapiens, UniProt O60656); assay: single-concentration; details: read-out: % inhibition at 100 μM
# T2 sequence (O60656 26-530): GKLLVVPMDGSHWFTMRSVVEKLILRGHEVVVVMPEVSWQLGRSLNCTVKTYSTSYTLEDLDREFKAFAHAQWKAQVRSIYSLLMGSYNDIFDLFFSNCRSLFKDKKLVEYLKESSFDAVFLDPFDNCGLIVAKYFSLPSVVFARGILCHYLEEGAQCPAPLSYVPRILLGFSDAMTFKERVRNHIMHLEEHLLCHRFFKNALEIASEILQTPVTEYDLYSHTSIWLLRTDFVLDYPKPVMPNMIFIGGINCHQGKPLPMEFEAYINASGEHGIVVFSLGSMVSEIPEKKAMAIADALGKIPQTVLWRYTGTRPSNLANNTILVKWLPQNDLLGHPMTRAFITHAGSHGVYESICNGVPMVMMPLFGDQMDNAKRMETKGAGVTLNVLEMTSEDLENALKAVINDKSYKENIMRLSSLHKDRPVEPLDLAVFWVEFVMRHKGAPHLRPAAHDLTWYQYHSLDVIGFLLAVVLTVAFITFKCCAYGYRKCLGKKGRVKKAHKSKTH
# UGT1A3 [2] = target: T1, UGT1A3; assay: dose-dependent inhibition of 4-MU glucuronidation, HPLC-UV; details: read-out: % inhibition at 100 μM
# UGT2B7 = target: T3, UGT2B7 (Homo sapiens, UniProt P16662); assay: single-concentration; details: read-out: % inhibition at 100 μM
# T3 sequence (P16662 24-529): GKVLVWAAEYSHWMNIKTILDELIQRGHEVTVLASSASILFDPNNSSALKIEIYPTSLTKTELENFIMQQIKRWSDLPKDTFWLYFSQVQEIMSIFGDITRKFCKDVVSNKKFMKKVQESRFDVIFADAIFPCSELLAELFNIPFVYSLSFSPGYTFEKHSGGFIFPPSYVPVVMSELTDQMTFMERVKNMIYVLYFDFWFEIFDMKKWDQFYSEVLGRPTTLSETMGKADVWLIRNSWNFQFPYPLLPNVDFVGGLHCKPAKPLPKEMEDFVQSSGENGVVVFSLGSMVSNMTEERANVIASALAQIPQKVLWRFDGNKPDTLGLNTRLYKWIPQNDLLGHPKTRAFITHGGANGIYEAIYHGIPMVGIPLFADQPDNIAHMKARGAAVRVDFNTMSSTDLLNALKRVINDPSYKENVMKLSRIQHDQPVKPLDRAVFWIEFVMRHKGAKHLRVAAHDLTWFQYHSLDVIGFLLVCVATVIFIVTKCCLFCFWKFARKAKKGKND
# UGT1A3 [3] = target: T1, UGT1A3; assay: inhibition kinetics of 4-MU glucuronidation by recombinant enzyme
# In short: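 Insect-cell-expressed human UGT1A3 glucuronidating 4-MU across several substrate and test compound concentrations. Buffer: 5 mM UDPGA, 5 mM MgCl2, 50 mM Tris-HCl pH 7.4. 5 min preincubation, started with UDPGA, 37 °C. 4-MUG quantified by HPLC-UV at 316 nm against internal standard. Dixon and Lineweaver–Burk plots gave inhibition type; Ki from secondary plot of Lineweaver–Burk slopes versus inhibitor concentration.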
# UGT1A6 = target: T4, UGT1A6 (Homo sapiens, UniProt P19224); assay: single-concentration; details: read-out: % inhibition at 100 μM
# T4 sequence (P19224 27-532): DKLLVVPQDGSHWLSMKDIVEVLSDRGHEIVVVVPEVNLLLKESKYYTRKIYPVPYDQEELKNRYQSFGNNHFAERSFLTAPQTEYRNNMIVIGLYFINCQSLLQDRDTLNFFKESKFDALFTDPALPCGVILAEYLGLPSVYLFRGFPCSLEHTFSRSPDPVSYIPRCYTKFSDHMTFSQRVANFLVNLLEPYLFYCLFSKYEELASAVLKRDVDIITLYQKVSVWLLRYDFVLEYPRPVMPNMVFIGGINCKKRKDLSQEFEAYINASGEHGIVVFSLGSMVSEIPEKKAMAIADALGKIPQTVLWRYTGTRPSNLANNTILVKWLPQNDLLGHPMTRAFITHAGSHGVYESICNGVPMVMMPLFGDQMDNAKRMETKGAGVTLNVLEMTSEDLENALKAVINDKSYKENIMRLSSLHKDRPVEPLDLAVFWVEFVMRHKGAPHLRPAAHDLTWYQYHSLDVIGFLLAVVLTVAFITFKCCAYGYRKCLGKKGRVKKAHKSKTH
Compound,"glucuronidation of 4-MU by recombinant enzyme, HPLC-UV (UGT1A3 [1])",inhibition at 100 µM (UGT1A9) [%],inhibition at 100 µM (UGT1A3 [2]) [%],inhibition at 100 µM (UGT2B7) [%],Ki (UGT1A3 [3]) [nM],inhibition at 100 µM (UGT1A6) [%]
"Cc1cc(=O)oc2cc(O)ccc12 [4-MU, 4-Methylμmbelliferone]",Determination of inhibition kinetics of DPhP towards UGT1A3-catalyzed glucuronidation of 4-MU,–,–,–,–,–
"CCCCCCCCOC(=O)c1ccccc1C(=O)OCCCCCCCC [DNOP, di-n-octyl ortho-phthalate]",–,45.6,41.8,48.8,–,–
"O=C(Oc1ccccc1)c1ccccc1C(=O)Oc1ccccc1 [DPhP, diphenyl phthalate]",–,76.4,–,–,890,49.1
